Assay results from ChEMBL document CHEMBL5252538, “β-Lactam analogues of combretastatin A-4 prevent metabolic inactivation by glucuronidation in chemoresistant HT-29 colon cancer cells” (Eur J Med Chem, 2017).
pIC50: −log10 of the molar value. Active and inactive are the calls of the source. No cut-off for these calls is given here.

Tests used:
[1] = test system: HL-60; test: Antiproliferative activity against […] human HL-60 cells assessed as inhibition of cell growth incubated for 72 hrs by alamar blue assay; format: functional, cell-based; conditions: HL-60, 72 h
Method in brief: (§1)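 Cells seeded 24 h before treatment (HL-60 4 × 10⁴, MCF-7 5 × 10³ per well), then given medium, vehicle (1% ethanol v/v) or serial dilutions (eight concentrations) for 72 h. Alamar Blue (10% v/v) added for 3–5 h at 37 °C in the dark, fluorescence read at ex 530/em 590 nm. Viability expressed relative to vehicle (100%), IC50 from dose–response curves; three experiments in triplicate.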

[2] = test system: MCF7; test: Antiproliferative activity against […] human MCF7 cells assessed as inhibition of cell growth incubated for 72 hrs by alamar blue assay; format: functional, cell-based; conditions: MCF7, 72 h; method in brief: as §1
[3] = test system: HT-29; test: Antiproliferative activity against combretastatin A-4 resistant human HT-29 cells assessed as inhibition of cell growth incubated for 72 hrs by SRB assay; format: functional, cell-based; conditions: HT-29, 72 h
Method in brief: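 HT-29 (DMEM Glutamax, 10% FBS) seeded at 1 × 10⁴ cells/well, treated after 24 h with vehicle (1% ethanol v/v) or serial dilutions (eight concentrations) for 72 h; viability measured by sulforhodamine B protocol. Percent viability relative to vehicle control, IC50 from dose–response curves; mean of three experiments in triplicate.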

[4] = molecular target: Tubulin (Bos taurus) (UniProt Q6B856+Q862L2+Q862F3); test: Inhibition of bovine tubulin polymerisation assessed as fold reduction in Vmax at 10 uM measured every 30 secs for 30 mins by spectrophotometric method relative to control; format: protein assay
[5] = test system: Panel NCI-60 (60 carcinoma cell lines); test: Antiproliferative activity against human panel NCI-60 (60 carcinoma cell lines) assessed as inhibition of cell growth at 10 uM incubated for 72 hrs by SRB assay; format: functional, cell-based
[6] = test system: HT-29; test: Induction of cell cycle arrest in human HT-29 cells assessed as accumulation of cells at G2/M phase at 1 uM incubated for 24 hrs by RAase A/PI staining based flow cytometry analysis (reference value: 16%); format: functional
[7] = molecular target: Tubulin (Homo sapiens) (UniProt P68371+Q9H4B7+P0DPH7+P68366+Q13509+Q71U36+P04350+Q3ZCM7+P07437+P68363+Q9BQE3+Q6PEY2+Q13885+Q9BVA1+Q9BUF5); test: Induction of microtubule disruption in human HT-29 cells assessed as effect on microtubule organization at 1 uM incubated for 16 hrs by immunofluorescence based confocal microscopic analysis; format: cell-based
[8] = test system: HT-29; test: Induction of cell cycle arrest in human HT-29 cells assessed as accumulation of cells at G2/M phase at 1 uM incubated for 24 hrs in presence of 2,3-bis(amino((2-aminophenyl)thio)methylene)succinonitrile by RAase A/PI staining based flow cytometry analysis (reference value: 16%); format: functional
[9] = test system: HT-29; test: Induction of cell cycle arrest in human HT-29 cells assessed as accumulation of cells at G0/G1 phase at 1 uM incubated for 24 hrs in presence of 2,3-bis(amino((2aminophenyl)thio)methylene)succinonitrile by RAase A/PI staining based flow cytometry analysis (reference value: 57%); format: functional
[10] = molecular target: Tubulin beta (Homo sapiens) (UniProt P68371+Q9H4B7+Q13509+P04350+Q3ZCM7+P07437+Q13885+Q9BVA1+Q9BUF5+A6NNZ2); test: Binding affinity to colchicine binding site of beta-tubulin in human MCF7 cells assessed as inhibition of beta-tubulin-EBI adduct formation at 10 uM pretreated for 2 hrs followed by EBI addition and measured after 1.5 hrs by Western blot analysis; format: cell-based; conditions: time 3.5 hrs
Method in brief: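 Cells seeded at 5 × 10⁴/well, grown overnight, treated with vehicle (0.1% ethanol v/v) or compound (10 µM) for 2 h, then EBI (100 µM) added for 1.5 h. Cells washed with ice-cold PBS, lysed in Laemmli buffer, run on SDS-PAGE, blotted and probed for β-tubulin to detect the faster-migrating β-tubulin–EBI adduct; GAPDH reprobe for loading; three independent experiments.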

[11] = test system: HT-29; test: Induction of cell cycle arrest in human HT-29 cells assessed as accumulation of cells at G0/G1 phase at 1 uM incubated for 24 hrs by RAase A/PI staining based flow cytometry analysis (reference value: 57%); format: functional

## COc1cc(N2C(=O)C(Oc3ccccc3)C2c2ccc(SC)cc2)cc(OC)c1OC (mixture of isomers)
[1]
  pIC50: 6.41
[2]
  pIC50: 6.82
[3]
  pIC50: 6.47

## CCSc1ccc(C2C(Oc3ccccc3)C(=O)N2c2cc(OC)c(OC)c(OC)c2)cc1 (mixture of isomers)
[1]
  pIC50: 6.29
[2]
  pIC50: 6.68
[3]
  pIC50: 6.20

## CCOc1ccc(C2C(O)C(=O)N2c2cc(OC)c(OC)c(OC)c2)cc1 (mixture of isomers)
[1]
  pIC50: 7.96
[2]
  pIC50: 8.15
[3]
  pIC50: 7.82

## COc1cc(N2C(=O)C(c3ccccc3)C2c2ccc(O)cc2)cc(OC)c1OC (mixture of isomers)
[1]
  pIC50: < 4.30
[2]
  pIC50: < 4.30
[3]
  pIC50: < 4.30

## COc1ccc(C2CC(=O)N2c2cc(OC)c(OC)c(OC)c2)cc1O (racemic)
[1]
  pIC50: 8.10
[2]
  pIC50: 8.22
[3]
  pIC50: 6.28

## COc1ccc(C2CC(=O)N2c2cc(OC)c(OC)c(OC)c2)cc1 (racemic)
[1]
  pIC50: 7.12
[3]
  pIC50: 7.19

## COc1ccc(C2C(Cl)C(=O)N2c2cc(OC)c(OC)c(OC)c2)cc1 (racemic)
[1]
  pIC50: 6.79
[2]
  pIC50: 7.25
[3]
  pIC50: 6.87

## C=CC1C(=O)N(c2cc(OC)c(OC)c(OC)c2)C1c1ccc(SC)cc1 (racemic)
[4]
  fold change (FC): 3.4
[1]
  pIC50: 7.21
[2]
  pIC50: 7.29
[3]
  pIC50: 6.95

## COc1cc(N2C(=O)CC2c2ccc(SC)cc2)cc(OC)c1OC (racemic)
[1]
  pIC50: 7.16
[2]
  pIC50: 7.17
[3]
  pIC50: 6.97

## C=CC1C(=O)N(c2cc(OC)c(OC)c(OC)c2)C1c1ccc(SCC)cc1 (racemic)
[1]
  pIC50: 6.49
[2]
  pIC50: 6.74
[3]
  pIC50: 6.59

## COc1cc(N2C(=O)C(C3CC3)C2c2ccc(SC)cc2)cc(OC)c1OC (racemic)
[1]
  pIC50: 6.55
[2]
  pIC50: 6.88
[3]
  pIC50: 6.69

## COc1ccc(C2C(Oc3ccccc3)C(=O)N2c2cc(OC)c(OC)c(OC)c2)cc1 (racemic)
[1]
  pIC50: 7.72
[2]
  pIC50: 7.64
[3]
  pIC50: 7.28

## CCOc1ccc(C2C(Oc3ccccc3)C(=O)N2c2cc(OC)c(OC)c(OC)c2)cc1 (racemic)
[1]
  pIC50: 6.31
[2]
  pIC50: 7.16
[3]
  pIC50: 6.41

## CCSc1ccc(C2C(Cl)C(=O)N2c2cc(OC)c(OC)c(OC)c2)cc1 (racemic)
[1]
  pIC50: 6.41
[2]
  pIC50: 6.60
[3]
  pIC50: 6.62

## COc1ccc(C2C(O)C(=O)N2c2cc(OC)c(OC)c(OC)c2)cc1O (racemic)
[1]
  pIC50: 8.30
[2]
  pIC50: 8.52
[3]
  pIC50: 6.33

## CCOc1ccc(C2C(Cl)C(=O)N2c2cc(OC)c(OC)c(OC)c2)cc1 (racemic)
[1]
  pIC50: 6.68
[2]
  pIC50: 7.06
[3]
  pIC50: 6.69

## CCSc1ccc(C2N(c3cc(OC)c(OC)c(OC)c3)C(=O)C2(Cl)Cl)cc1 (racemic)
[1]
  pIC50: 6.32
[2]
  pIC50: 6.18
[3]
  pIC50: 6.26

## CCSc1ccc(C2C(C3CC3)C(=O)N2c2cc(OC)c(OC)c(OC)c2)cc1 (racemic)
[1]
  pIC50: 6.10
[2]
  pIC50: 6.22
[3]
  pIC50: 5.81

## CCSc1ccc(C2CC(=O)N2c2cc(OC)c(OC)c(OC)c2)cc1 (racemic)
[1]
  pIC50: 6.69
[2]
  pIC50: 6.85
[3]
  pIC50: 6.51

## CCSc1ccc(C2C(c3ccccc3)C(=O)N2c2cc(OC)c(OC)c(OC)c2)cc1 (racemic)
[1]
  pIC50: 6.37
[2]
  pIC50: 6.42
[3]
  pIC50: 5.50

## CCOc1ccc(C2CC(=O)N2c2cc(OC)c(OC)c(OC)c2)cc1 (racemic)
[1]
  pIC50: 7.06
[2]
  pIC50: 7.19
[3]
  pIC50: 7.19

## CCOc1ccc(C2N(c3cc(OC)c(OC)c(OC)c3)C(=O)C2(Cl)Cl)cc1 (racemic)
[1]
  pIC50: 6.74
[2]
  pIC50: 6.57
[3]
  pIC50: 6.49

## COc1cc(N2C(=O)C(Cl)C2c2ccc(SC)cc2)cc(OC)c1OC (racemic)
[4]
  fold change (FC): 2
[1]
  pIC50: 6.28
[5]
  inhibition: Active
[2]
  pIC50: 7.14
[3]
  pIC50: 6.86

## C=CC1C(=O)N(c2cc(OC)c(OC)c(OC)c2)C1c1ccc(OC)cc1 (racemic)
[1]
  pIC50: 7.48
[2]
  pIC50: 7.77
[3]
  pIC50: 8.00

## C=CC1C(=O)N(c2cc(OC)c(OC)c(OC)c2)C1c1ccc(OCC)cc1 (racemic)
[1]
  pIC50: 7.46
[2]
  pIC50: 7.85
[3]
  pIC50: 7.01

## COc1cc(N2C(=O)C(Cl)(Cl)C2c2ccc(SC)cc2)cc(OC)c1OC (racemic)
[1]
  pIC50: 6.65
[2]
  pIC50: 6.54
[3]
  pIC50: 6.51

## COc1ccc(C2N(c3cc(OC)c(OC)c(OC)c3)C(=O)C2(Cl)Cl)cc1 (racemic)
[1]
  pIC50: 6.84
[2]
  pIC50: 6.88
[3]
  pIC50: 6.57

## CCSc1ccc(C2C(O)C(=O)N2c2cc(OC)c(OC)c(OC)c2)cc1 (racemic)
[1]
  pIC50: 7.80
[2]
  pIC50: 8.22
[3]
  pIC50: 7.92

## CCOc1ccc(C2C(c3ccccc3)C(=O)N2c2cc(OC)c(OC)c(OC)c2)cc1 (racemic)
[1]
  pIC50: 7.13
[2]
  pIC50: 7.30
[3]
  pIC50: 7.12

## COc1ccc(C2C(O)C(=O)N2c2cc(OC)c(OC)c(OC)c2)cc1 (racemic)
[1]
  pIC50: 7.89
[2]
  pIC50: 8.40
[3]
  pIC50: 7.92

## COc1ccc([C@@H]2[C@@H](Oc3ccccc3)C(=O)N2c2cc(OC)c(OC)c(OC)c2)cc1O (relative stereo)
[1]
  pIC50: 8.15
[2]
  pIC50: 7.64
[3]
  pIC50: 6.16

## COc1ccc(/C=C\c2cc(OC)c(OC)c(OC)c2)cc1O [COMBRETASTATIN A4]
[6]
  Activity: 15%
[4]
  fold change (FC): 2
[7]
  Activity: inactive
[8]
  Activity: 50%
[1]
  pIC50: 8.72
[9]
  Activity: 14%
[10]
  inhibition: Active
[2]
  pIC50: 8.46
[11]
  Activity: 52%
[3]
  pIC50: 5.38
